# Test results taken from ChEMBL document CHEMBL3627671, “Novel derivatives of nitro-substituted salicylic acids: Synthesis, antimicrobial activity and cytotoxicity” (Bioorg Med Chem, 2015).
# Columns and labels:
# Format in all cases: functional
# Enterococcus sp. [1] = assay: Antibacterial activity against Enterococcus sp. J 14365/08 after 48 hrs by microdilution broth method; conditions: J 14365/08, 48 h
# Procedure, shortened: (§1)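 Mueller-Hinton broth microdilution (modified M07-A07), pH 7.4 (±0.2). Compounds dissolved in DMSO, tested at final 500 to 0.49 µmol/L. Inoculum in sterile water matched to 0.5 McFarland. Incubated in the dark, humid atmosphere, 35 °C, read at 24 and 48 h visually and at 540 nm. MIC taken as ≥95% growth reduction (IC95) versus control.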
# Escherichia coli [2] = assay: Antibacterial activity against Escherichia coli CCM4517 after 48 hrs by microdilution broth method; conditions: CCM4517, 48 h; procedure, shortened: as §1
# Candida tropicalis [3] = assay: Antifungal activity against Candida tropicalis 156 after 48 hrs by microdilution broth method; conditions: Candida tropicalis, 156, 48 h
# Procedure, shortened: (§2)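 CLSI M27-A3 broth microdilution in RPMI 1640 with glutamine, buffered to pH 7.0 with MOPS; DMSO diluent. Yeast inoculum 5 × 10^3 ± 0.2 CFU/mL. Moulds grown on Sabouraud agar 3–10 days before spore harvest, final inoculum 0.5-5 × 10^4 CFU/mL, checked in a Bürker chamber. Incubated dark, humid, 35 °C, read at 24 and 48 h visually and at 540 nm. MIC taken as ≥80% (yeasts) or ≥50% (filamentous) growth reduction versus control.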
# Staphylococcus aureus [4] = assay: Antibacterial activity against methicillin-resistant Staphylococcus aureus H 5996/08 after 48 hrs by microdilution broth method; conditions: H 5996/08, 48 h
# Mycobacterium avium [5] = assay: Antimycobacterial activity against Mycobacterium avium 330/80 after 14 days; conditions: 330/80, 336 h
# Escherichia coli [6] = assay: Antibacterial activity against Escherichia coli CCM4517 after 24 hrs by microdilution broth method; conditions: CCM4517, 24 h; procedure, shortened: as §1
# Staphylococcus aureus [7] = assay: Antibacterial activity against Staphylococcus aureus CCM 4516/08 after 48 hrs by microdilution broth method; conditions: CCM 4516/08, 48 h
# Candida tropicalis [8] = assay: Antifungal activity against Candida tropicalis 156 after 24 hrs by microdilution broth method; conditions: Candida tropicalis, 156, 24 h; procedure, shortened: as §2
# [9] = test system: Mycobacterium tuberculosis; assay: Antimycobacterial activity against Mycobacterium tuberculosis H37Rv 331/88 after 14 days; conditions: H37Rv 331/88, 336 h
# Mycobacterium kansasii [10] = assay: Antimycobacterial activity against Mycobacterium kansasii 6509/96 after 14 days; conditions: 6509/96, 336 h
# Procedure, shortened: (§3)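 Šula's semisynthetic medium micromethod at 37 °C, read after 7, 14 and 21 days. The 1.0 McFarland suspension was diluted 10^-4. MIC determined. 6509/96 is a clinical isolate.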
# Mycobacterium kansasii [11] = assay: Antimycobacterial activity against Mycobacterium kansasii 235/80 after 14 days; conditions: 235/80, 336 h; procedure, shortened: as §3
# Candida albicans [12] = assay: Antifungal activity against Candida albicans ATCC 44859 after 48 hrs by microdilution broth method; conditions: ATCC 44859, 48 h; procedure, shortened: as §2
# Klebsiella pneumoniae [13] = assay: Antibacterial activity against ESBL-positive Klebsiella pneumoniae J 14368/08 after 24 hrs by microdilution broth method; conditions: J 14368/08, 24 h; procedure, shortened: as §1
# Pseudomonas aeruginosa [14] = assay: Antibacterial activity against Pseudomonas aeruginosa CCM 1961 after 48 hrs by microdilution broth method; conditions: CCM 1961, 48 h; procedure, shortened: as §1
# Mycobacterium kansasii [15] = assay: Antimycobacterial activity against Mycobacterium kansasii 235/80 after 7 days; conditions: 235/80, 168 h; procedure, shortened: as §3
# Mycobacterium kansasii [16] = assay: Antimycobacterial activity against Mycobacterium kansasii 6509/96 after 21 days; conditions: 6509/96, 504 h; procedure, shortened: as §3
# [17] = test system: Trichophyton mentagrophytes; assay: Antifungal activity against Trichophyton mentagrophytes 445 after 24 hrs by microdilution broth method; conditions: Trichophyton mentagrophytes, 445, 24 h
# [18] = test system: Staphylococcus epidermidis; assay: Antibacterial activity against Staphylococcus epidermidis H 6966/08 after 24 hrs by microdilution broth method; conditions: H 6966/08, 24 h; procedure, shortened: as §1
# Klebsiella pneumoniae [19] = assay: Antibacterial activity against ESBL-positive Klebsiella pneumoniae J 14368/08 after 48 hrs by microdilution broth method; conditions: J 14368/08, 48 h; procedure, shortened: as §1
# Staphylococcus aureus [20] = assay: Antibacterial activity against Staphylococcus aureus CCM 4516/08 after 24 hrs by microdilution broth method; conditions: CCM 4516/08, 24 h
# Trichosporon asahii [21] = assay: Antifungal activity against Trichosporon asahii 1188 after 24 hrs by microdilution broth method; conditions: Trichosporon asahii, 1188, 24 h; procedure, shortened: as §2
# [22] = test system: Staphylococcus epidermidis; assay: Antibacterial activity against Staphylococcus epidermidis H 6966/08 after 48 hrs by microdilution broth method; conditions: H 6966/08, 48 h; procedure, shortened: as §1
# Candida albicans [23] = assay: Antifungal activity against Candida albicans ATCC 44859 after 24 hrs by microdilution broth method; conditions: ATCC 44859, 24 h; procedure, shortened: as §2
# Mycobacterium kansasii [24] = assay: Antimycobacterial activity against Mycobacterium kansasii 235/80 after 21 days; conditions: 235/80, 504 h; procedure, shortened: as §3
# [25] = test system: Mycobacterium tuberculosis; assay: Antimycobacterial activity against Mycobacterium tuberculosis H37Rv 331/88 after 21 days; conditions: H37Rv 331/88, 504 h
# Mycobacterium avium [26] = assay: Antimycobacterial activity against Mycobacterium avium 330/80 after 21 days; conditions: 330/80, 504 h
# [27] = test system: Trichophyton mentagrophytes; assay: Antifungal activity against Trichophyton mentagrophytes 445 after 48 hrs by microdilution broth method; conditions: Trichophyton mentagrophytes, 445, 48 h
# Staphylococcus aureus [28] = assay: Antibacterial activity against methicillin-resistant Staphylococcus aureus H 5996/08 after 24 hrs by microdilution broth method; conditions: H 5996/08, 24 h
# Trichosporon asahii [29] = assay: Antifungal activity against Trichosporon asahii 1188 after 48 hrs by microdilution broth method; conditions: Trichosporon asahii, 1188, 48 h; procedure, shortened: as §2
# Klebsiella pneumoniae [30] = assay: Antibacterial activity against Klebsiella pneumoniae D 11750/08 after 24 hrs by microdilution broth method; conditions: D 11750/08, 24 h; procedure, shortened: as §1
# Mycobacterium kansasii [31] = assay: Antimycobacterial activity against Mycobacterium kansasii 6509/96 after 7 days; conditions: 6509/96, 168 h; procedure, shortened: as §3
# Pseudomonas aeruginosa [32] = assay: Antibacterial activity against Pseudomonas aeruginosa CCM 1961 after 24 hrs by microdilution broth method; conditions: CCM 1961, 24 h; procedure, shortened: as §1
# Aspergillus fumigatus [33] = assay: Antifungal activity against Aspergillus fumigatus 231 after 24 hrs by microdilution broth method; conditions: Aspergillus fumigatus, 231, 24 h; procedure, shortened: as §2
# Nakaseomyces glabratus [34] = assay: Antifungal activity against Candida glabrata 20/I after 48 hrs by microdilution broth method; procedure, shortened: as §2
# Lichtheimia corymbifera [35] = assay: Antifungal activity against Absidia corymbifera 272 after 24 hrs by microdilution broth method; conditions: Lichtheimia corymbifera, 272, 24 h; procedure, shortened: as §2
# Pichia kudriavzevii [36] = assay: Antifungal activity against Candida krusei E28 after 24 hrs by microdilution broth method; conditions: E28, 24 h; procedure, shortened: as §2
# Lichtheimia corymbifera [37] = assay: Antifungal activity against Absidia corymbifera 272 after 48 hrs by microdilution broth method; conditions: Lichtheimia corymbifera, 272, 48 h; procedure, shortened: as §2
# Aspergillus fumigatus [38] = assay: Antifungal activity against Aspergillus fumigatus 231 after 48 hrs by microdilution broth method; conditions: Aspergillus fumigatus, 231, 48 h; procedure, shortened: as §2
# Nakaseomyces glabratus [39] = assay: Antifungal activity against Candida glabrata 20/I after 24 hrs by microdilution broth method; procedure, shortened: as §2
# Klebsiella pneumoniae [40] = assay: Antibacterial activity against Klebsiella pneumoniae D 11750/08 after 48 hrs by microdilution broth method; conditions: D 11750/08, 48 h; procedure, shortened: as §1
# Enterococcus sp. [41] = assay: Antibacterial activity against Enterococcus sp. J 14365/08 after 24 hrs by microdilution broth method; conditions: J 14365/08, 24 h; procedure, shortened: as §1
# Pichia kudriavzevii [42] = assay: Antifungal activity against Candida krusei E28 after 48 hrs by microdilution broth method; conditions: E28, 48 h; procedure, shortened: as §2
compound,measurement,setting,value
O=C(Nc1cccc(Br)c1)c1cc([N+](=O)[O-])ccc1O,MIC,Enterococcus sp. [1],> 500 µM
same,MIC,Escherichia coli [2],> 500 µM
same,MIC,Candida tropicalis [3],> 500 µM
same,MIC,Staphylococcus aureus [4],62.5 µM
same,MIC,Mycobacterium avium [5],125 µM
same,MIC,Escherichia coli [6],> 500 µM
same,MIC,Staphylococcus aureus [7],62.5 µM
same,MIC,Candida tropicalis [8],> 500 µM
same,MIC,[9],16 µM
same,MIC,Mycobacterium kansasii [10],62.5 µM
same,MIC,Mycobacterium kansasii [11],62.5 µM
same,MIC,Candida albicans [12],> 500 µM
same,MIC,Klebsiella pneumoniae [13],> 500 µM
same,MIC,Pseudomonas aeruginosa [14],> 500 µM
same,MIC,Mycobacterium kansasii [15],32 µM
same,MIC,Mycobacterium kansasii [16],62.5 µM
same,MIC,[17],250 µM
same,MIC,[18],31.2 µM
same,MIC,Klebsiella pneumoniae [19],> 500 µM
same,MIC,Staphylococcus aureus [20],31.2 µM
same,MIC,Trichosporon asahii [21],500 µM
same,MIC,[22],250 µM
same,MIC,Candida albicans [23],> 500 µM
same,MIC,Mycobacterium kansasii [24],62.5 µM
same,MIC,[25],16 µM
same,MIC,Mycobacterium avium [26],250 µM
same,MIC,[27],250 µM
same,MIC,Staphylococcus aureus [28],31.2 µM
same,MIC,Trichosporon asahii [29],500 µM
same,MIC,Klebsiella pneumoniae [30],> 500 µM
same,MIC,Mycobacterium kansasii [31],32 µM
same,MIC,Pseudomonas aeruginosa [32],> 500 µM
same,MIC,Aspergillus fumigatus [33],500 µM
same,MIC,Nakaseomyces glabratus [34],> 500 µM
same,MIC,Lichtheimia corymbifera [35],500 µM
same,MIC,Pichia kudriavzevii [36],500 µM
same,MIC,Lichtheimia corymbifera [37],500 µM
same,MIC,Aspergillus fumigatus [38],500 µM
same,MIC,Nakaseomyces glabratus [39],> 500 µM
same,MIC,Klebsiella pneumoniae [40],> 500 µM
same,MIC,Enterococcus sp. [41],500 µM
same,MIC,Pichia kudriavzevii [42],> 500 µM
O=C(Nc1cccc(Cl)c1)c1cc([N+](=O)[O-])ccc1O,MIC,Enterococcus sp. [1],> 500 µM
same,MIC,Escherichia coli [2],> 500 µM
same,MIC,Candida tropicalis [3],> 500 µM
same,MIC,Staphylococcus aureus [4],62.5 µM
same,MIC,Mycobacterium avium [5],125 µM
same,MIC,Escherichia coli [6],> 500 µM
same,MIC,Staphylococcus aureus [7],62.5 µM
same,MIC,Candida tropicalis [8],> 500 µM
same,MIC,[9],16 µM
same,MIC,Mycobacterium kansasii [10],62.5 µM
same,MIC,Mycobacterium kansasii [11],32 µM
same,MIC,Candida albicans [12],> 500 µM
same,MIC,Klebsiella pneumoniae [13],> 500 µM
same,MIC,Pseudomonas aeruginosa [14],> 500 µM
same,MIC,Mycobacterium kansasii [15],16 µM
same,MIC,Mycobacterium kansasii [16],62.5 µM
same,MIC,[17],250 µM
same,MIC,[18],62.5 µM
same,MIC,Klebsiella pneumoniae [19],> 500 µM
same,MIC,Staphylococcus aureus [20],31.2 µM
same,MIC,Trichosporon asahii [21],> 500 µM
same,MIC,[22],62.5 µM
same,MIC,Candida albicans [23],> 500 µM
same,MIC,Mycobacterium kansasii [24],62.5 µM
same,MIC,[25],16 µM
same,MIC,Mycobacterium avium [26],125 µM
same,MIC,[27],250 µM
same,MIC,Staphylococcus aureus [28],62.5 µM
same,MIC,Trichosporon asahii [29],> 500 µM
same,MIC,Klebsiella pneumoniae [30],> 500 µM
same,MIC,Mycobacterium kansasii [31],32 µM
same,MIC,Pseudomonas aeruginosa [32],> 500 µM
same,MIC,Aspergillus fumigatus [33],500 µM
same,MIC,Nakaseomyces glabratus [34],> 500 µM
same,MIC,Lichtheimia corymbifera [35],> 500 µM
same,MIC,Pichia kudriavzevii [36],500 µM
same,MIC,Lichtheimia corymbifera [37],> 500 µM
same,MIC,Aspergillus fumigatus [38],500 µM
same,MIC,Nakaseomyces glabratus [39],> 500 µM
same,MIC,Klebsiella pneumoniae [40],> 500 µM
same,MIC,Enterococcus sp. [41],500 µM
same,MIC,Pichia kudriavzevii [42],> 500 µM
